From ChEMBL document CHEMBL2146464, “Structure-activity relationship study of nitrosopyrimidines acting as antifungal agents” (Bioorg Med Chem, 2012)
Converted amounts (≈) assume the structure as drawn. The source made the active and inactive calls. The rule behind the calls is not given here.

How the values were obtained:
Candida albicans [1] = assay: Antifungal activity against Candida albicans ATCC 10231 after 48 hrs by NCCLS broth microdilution method; assay type: functional; conditions: ATCC 10231, 48 h, read-out: MIC100
Method in brief: (§1)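 Yeast MIC by NCCLS M27-A3 broth microdilution in RPMI-1640 buffered to pH 7.0 with MOPS. Twofold dilutions of 250–0.98 µg/mL, final DMSO ≤1%. Inoculum 1–5 × 10³ CFU/mL. Incubated at 30 °C in a moist dark chamber. Read visually at 48 h. MIC100 is the lowest concentration with no visible growth versus drug-free control.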

Candida tropicalis [2] = assay: Antifungal activity against Candida tropicalis after 48 hrs by NCCLS broth microdilution method; assay type: functional; conditions: read-out: MIC100; method in brief: as §1
Cryptococcus neoformans [3] = assay: Antifungal activity against Cryptococcus neoformans ATCC 32264 after 48 hrs by NCCLS broth microdilution method; assay type: functional; conditions: ATCC 32264, 48 h, read-out: MIC100; method in brief: as §1
Candida tropicalis [4] = assay: Antifungal activity against Candida tropicalis by microplate reader analysis; assay type: functional
Candida albicans [5] = assay: Fungicidal activity against Candida albicans ATCC 10231 at 0.98 to 250 ug/mL after 48 hrs by agar plate dilution method; assay type: functional, organism-based
Method in brief: (§2)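 MFC: after the microdilution MIC, material from each clear well was plated onto RPMI-1640 agar buffered with MOPS. Plates incubated at 30 °C and read after 48 h. MFC is the lowest concentration giving total inhibition of visible growth.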

Candida tropicalis [6] = assay: Fungicidal activity against Candida tropicalis at 0.98 to 250 ug/mL after 48 hrs by agar plate dilution method; assay type: functional, organism-based; method in brief: as §2
Cryptococcus neoformans [7] = assay: Fungicidal activity against Cryptococcus neoformans ATCC 32264 at 0.98 to 250 ug/mL after 48 hrs by agar plate dilution method; assay type: functional, organism-based; method in brief: as §2
Aspergillus flavus = assay: Antifungal activity against Aspergillus flavus ATCC 9170 at 0.98 to 250 ug/mL by NCCLS broth microdilution method; assay type: functional, organism-based
Method in brief: (§3)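 MIC by broth microdilution per NCCLS M27-A3/M38-A2 in RPMI-1640 buffered to pH 7.0 with MOPS. Twofold dilutions from 250–0.98 µg/mL, final DMSO ≤1%. Inoculum 1–5 × 10³ CFU/mL. Incubated in a moist dark chamber, 30 °C for Aspergillus and 28–30 °C for dermatophytes. Read visually when control growth allowed. Endpoint is the lowest concentration giving total inhibition of visible growth (MIC100).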

Aspergillus fumigatus = assay: Antifungal activity against Aspergillus fumigatus ATCC 26934 at 0.98 to 250 ug/mL by NCCLS broth microdilution method; assay type: functional, organism-based; method in brief: as §3
Aspergillus niger = assay: Antifungal activity against Aspergillus niger ATCC 9029 at 0.98 to 250 ug/mL by NCCLS broth microdilution method; assay type: functional, organism-based; method in brief: as §3
Nannizzia gypsea = assay: Antifungal activity against Microsporum gypseum CCC 115 at 0.98 to 250 ug/mL by NCCLS broth microdilution method; assay type: functional, organism-based; method in brief: as §3
Trichophyton rubrum = assay: Antifungal activity against Trichophyton rubrum CCC 110 at 0.98 to 250 ug/mL by NCCLS broth microdilution method; assay type: functional, organism-based; method in brief: as §3
[8] = tested on: Trichophyton mentagrophytes; assay: Antifungal activity against Trichophyton mentagrophytes ATCC 9972 at 0.98 to 250 ug/mL by NCCLS broth microdilution method; assay type: functional, organism-based; method in brief: as §3
Candida albicans [9] = assay: Antifungal activity against Candida albicans ATCC 10231 assessed as growth inhibition at 250 ug/mL after 24 hrs by microplate reader analysis; assay type: functional; conditions: ATCC 10231, 24 h, read-out: GI
Method in brief: (§4)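 96-well RPMI-1640 wells with compound at final 250–0.98 µg/mL (DMSO ≤1%). Inoculum 100 µL, 1–5 × 10³ CFU/mL, 200 µL final. Each well includes growth (DMSO, no compound) and sterility controls. % inhibition = 100 − (CTW−SCW)/(GCW−SCW) × 100, run in duplicate.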

Candida tropicalis [10] = assay: Antifungal activity against Candida tropicalis assessed as growth inhibition at 250 ug/mL by microplate reader analysis; assay type: functional; conditions: read-out: GI
Cryptococcus neoformans [11] = assay: Antifungal activity against Cryptococcus neoformans ATCC 32264 assessed as growth inhibition at 250 ug/mL after 48 hrs by microplate reader analysis; assay type: functional; conditions: ATCC 32264, 48 h, read-out: GI
Method in brief: (§5)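 Microplate growth-inhibition assay in RPMI-1640, compound at final 250–0.98 µg/mL (DMSO ≤1%). Inoculum 1–5 × 10³ CFU/mL. Sterility and DMSO growth controls included. Percent inhibition is computed from blank-corrected OD relative to the growth control, tested in duplicate.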

Candida albicans [12] = assay: Antifungal activity against Candida albicans ATCC 10231 assessed as growth inhibition at 125 ug/mL after 24 hrs by microplate reader analysis; assay type: functional; conditions: ATCC 10231, 24 h, read-out: GI; method in brief: as §4
Candida tropicalis [13] = assay: Antifungal activity against Candida tropicalis assessed as growth inhibition at 125 ug/mL by microplate reader analysis; assay type: functional; conditions: read-out: GI
Cryptococcus neoformans [14] = assay: Antifungal activity against Cryptococcus neoformans ATCC 32264 assessed as growth inhibition at 125 ug/mL after 48 hrs by microplate reader analysis; assay type: functional; conditions: ATCC 32264, 48 h, read-out: GI; method in brief: as §5
Candida albicans [15] = assay: Antifungal activity against Candida albicans ATCC 10231 assessed as growth inhibition at 62.5 ug/mL after 24 hrs by microplate reader analysis; assay type: functional; conditions: ATCC 10231, 24 h, read-out: GI; method in brief: as §4
Candida tropicalis [16] = assay: Antifungal activity against Candida tropicalis assessed as growth inhibition at 62.5 ug/mL by microplate reader analysis; assay type: functional; conditions: read-out: GI
Cryptococcus neoformans [17] = assay: Antifungal activity against Cryptococcus neoformans ATCC 32264 assessed as growth inhibition at 62.5 ug/mL after 48 hrs by microplate reader analysis; assay type: functional; conditions: ATCC 32264, 48 h, read-out: GI; method in brief: as §5
Candida albicans [18] = assay: Antifungal activity against Candida albicans ATCC 10231 assessed as growth inhibition at 31.25 ug/mL after 24 hrs by microplate reader analysis; assay type: functional; conditions: ATCC 10231, 24 h, read-out: GI; method in brief: as §4
Candida tropicalis [19] = assay: Antifungal activity against Candida tropicalis assessed as growth inhibition at 31.25 ug/mL by microplate reader analysis; assay type: functional; conditions: read-out: GI
Cryptococcus neoformans [20] = assay: Antifungal activity against Cryptococcus neoformans ATCC 32264 assessed as growth inhibition at 31.25 ug/mL after 48 hrs by microplate reader analysis; assay type: functional; conditions: ATCC 32264, 48 h, read-out: GI; method in brief: as §5
Candida albicans [21] = assay: Antifungal activity against Candida albicans ATCC 10231 assessed as growth inhibition at 15.6 ug/mL after 24 hrs by microplate reader analysis; assay type: functional; conditions: ATCC 10231, 24 h, read-out: GI; method in brief: as §4
Candida tropicalis [22] = assay: Antifungal activity against Candida tropicalis assessed as growth inhibition at 15.6 ug/mL by microplate reader analysis; assay type: functional; conditions: read-out: GI
Cryptococcus neoformans [23] = assay: Antifungal activity against Cryptococcus neoformans ATCC 32264 assessed as growth inhibition at 15.6 ug/mL after 48 hrs by microplate reader analysis; assay type: functional; conditions: ATCC 32264, 48 h, read-out: GI; method in brief: as §5
Candida albicans [24] = assay: Antifungal activity against Candida albicans ATCC 10231 assessed as growth inhibition at 7.8 ug/mL after 24 hrs by microplate reader analysis; assay type: functional; conditions: ATCC 10231, 24 h, read-out: GI; method in brief: as §4
Candida tropicalis [25] = assay: Antifungal activity against Candida tropicalis assessed as growth inhibition at 7.8 ug/mL by microplate reader analysis; assay type: functional; conditions: read-out: GI
Cryptococcus neoformans [26] = assay: Antifungal activity against Cryptococcus neoformans ATCC 32264 assessed as growth inhibition at 7.8 ug/mL after 48 hrs by microplate reader analysis; assay type: functional; conditions: ATCC 32264, 48 h, read-out: GI; method in brief: as §5
Candida albicans [27] = assay: Antifungal activity against Candida albicans ATCC 10231 assessed as growth inhibition at 3.9 ug/mL after 24 hrs by microplate reader analysis; assay type: functional; conditions: ATCC 10231, 24 h, read-out: GI; method in brief: as §4
Candida tropicalis [28] = assay: Antifungal activity against Candida tropicalis assessed as growth inhibition at 3.9 ug/mL by microplate reader analysis; assay type: functional; conditions: read-out: GI
Cryptococcus neoformans [29] = assay: Antifungal activity against Cryptococcus neoformans ATCC 32264 assessed as growth inhibition at 3.9 ug/mL after 48 hrs by microplate reader analysis; assay type: functional; conditions: ATCC 32264, 48 h, read-out: GI; method in brief: as §5
Candida albicans [30] = assay: Antifungal activity against Candida albicans ATCC 10231 after 24 hrs by microplate reader analysis; assay type: functional; conditions: ATCC 10231, 24 h; method in brief: as §4
[31] = Acute toxicity in bony fish assessed as mortality at 3 ug/mL after 96 hrs; conditions: actinopterygii; read-out: Activity
Method in brief: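 Guppy (Poecilia reticulata) acute static exposure: 10 fish per concentration in 2 L wide-mouthed jars holding the test solution. Compounds were added from […] to give the final concentrations. Dead fish were counted and removed every 24 h, with general condition noted; percentage mortality was scored at 96 h. Two experiments, each in triplicate.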

Cryptococcus neoformans [32] = assay: Antifungal activity against Cryptococcus neoformans ATCC 32264 after 48 hrs by microplate reader analysis; assay type: functional; conditions: ATCC 32264, 48 h; method in brief: as §5

Compound: COc1nc(N)nc2c1ncn2C12CC3CC(CC(C3)C1)C2
- MIC (Candida albicans [1]): 250 µg/mL (≈ 835 µM)
- MIC (Candida tropicalis [2]): 250 µg/mL (≈ 835 µM)
- MIC (Cryptococcus neoformans [3]): 250 µg/mL (≈ 835 µM)
- MIC50 (Candida tropicalis [4]): 62.5 µg/mL (≈ 209 µM)
- Activity (Candida albicans [5]): inactive
- Activity (Candida tropicalis [6]): inactive
- Activity (Cryptococcus neoformans [7]): inactive
- Activity (Aspergillus flavus): inactive
- Activity (Aspergillus fumigatus): inactive
- Activity (Aspergillus niger): inactive
- Activity (Nannizzia gypsea): inactive
- Activity (Trichophyton rubrum): inactive
- Activity [8]: inactive
- inhibition of growth at 250 µg/mL (Candida albicans [9]): 100%
- inhibition of growth at 250 µg/mL (Candida tropicalis [10]): 100%
- inhibition of growth at 250 µg/mL (Cryptococcus neoformans [11]): 100%
- inhibition of growth at 125 µg/mL (Candida albicans [12]): 86.8%
- inhibition of growth at 125 µg/mL (Candida tropicalis [13]): 81.2%
- inhibition of growth at 125 µg/mL (Cryptococcus neoformans [14]): 88%
- inhibition of growth at 62.5 µg/mL (Candida albicans [15]): 43.4%
- inhibition of growth at 62.5 µg/mL (Candida tropicalis [16]): 53.3%
- inhibition of growth at 62.5 µg/mL (Cryptococcus neoformans [17]): 51.1%
- inhibition of growth at 31.25 µg/mL (Candida albicans [18]): 38.9%
- inhibition of growth at 31.25 µg/mL (Candida tropicalis [19]): 47.3%
- inhibition of growth at 31.25 µg/mL (Cryptococcus neoformans [20]): 56.9%
- inhibition of growth at 15.6 µg/mL (Candida albicans [21]): 34.3%
- inhibition of growth at 15.6 µg/mL (Candida tropicalis [22]): 41.5%
- inhibition of growth at 15.6 µg/mL (Cryptococcus neoformans [23]): 39.2%
- inhibition of growth at 7.8 µg/mL (Candida albicans [24]): 23.2%
- inhibition of growth at 7.8 µg/mL (Candida tropicalis [25]): 34.5%
- inhibition of growth at 7.8 µg/mL (Cryptococcus neoformans [26]): 9.5%
- inhibition of growth at 3.9 µg/mL (Candida albicans [27]): 29.3%
- inhibition of growth at 3.9 µg/mL (Candida tropicalis [28]): 36.4%
- inhibition of growth at 3.9 µg/mL (Cryptococcus neoformans [29]): 0%
- MIC50 (Candida albicans [30]): 62.5 µg/mL (≈ 209 µM)
- mortality at 96 h, 3 ug/mL [31]: 0%
- MIC50 (Cryptococcus neoformans [32]): 31.2 µg/mL (≈ 104 µM)
